Source: ChEMBL document CHEMBL3227993, “Studies on 3-substituted 1,2-benzisoxazole derivatives. 6. Syntheses of 3-(sulfamoylmethyl)-1,2-benzisoxazole derivatives and their anticonvulsant activities” (J Med Chem, 1979)
The source made the active and inactive calls. The rule behind the calls is not given here.

How the values were obtained:
Mus musculus [1] = assay: Anticonvulsant activity in po dosed STD-dd mouse assessed as protection against hind-limb extensor component of maximal electroshock seizure administered via gavage measured 2 hrs after drug dosing; format: functional
Outline: (§1)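 Mice dosed by gavage as a suspension in 5% tragacanth solution. Maximal electroshock was given as 60-Hz, 25-mA current for 0.2 s through corneal electrodes, 2 h after dosing. Protection was scored as prevention of hind-limb extension. Preliminary screen used 100 mg/kg. For ED50, groups of ten mice per dose level at ≥4 dose levels, with values calculated by Litchfield–Wilcoxon.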

Mus musculus [2] = assay: Anticonvulsant activity in STD-dd mouse assessed as protection against hind-limb extensor component of maximal electroshock seizure at 100 mg/kg, po administered via gavage measured 2 hrs after drug dosing; format: functional, organism-based; design: dose 100 mg/kg; outline: as §1
[3] = Neurotoxicity in po dosed STD-dd mouse assessed as muscle incoordination administered via gavage by rotarod test; format: toxicity, organism-based, Muscle tissue; details: in vivo
Outline: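 Gavage dosing as a suspension in 5% tragacanth solution, with ten mice per dose level at ≥4 levels. Rotarod test 2 h after dosing used a horizontal rod 2.5 cm in diameter rotating at 11 rpm. Minimal neurotoxicity end point was muscle incoordination, i.e. inability to stay on the rod. NTD50 was calculated by Litchfield–Wilcoxon.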

Row | Compound | ED50 (Mus musculus [1]) | Activity (Mus musculus [2]) | TD50 [3]
1 | O=S(=O)(Cc1noc2ccccc12)NO | 32 mg/kg | – | –
2 | NS(=O)(=O)Cc1noc2cc(F)ccc12 | 19 mg/kg | – | –
3 | CN(C)NS(=O)(=O)Cc1noc2ccccc12 | – | inactive | –
4 | CCNS(=O)(=O)Cc1noc2ccc(Cl)cc12 | 21 mg/kg | – | –
5 | NS(=O)(=O)Cc1noc2ccc(F)cc12 | 15 mg/kg | – | –
6 | CN(C)S(=O)(=O)Cc1noc2ccc(Cl)cc12 | 57 mg/kg | – | 250 mg/kg
7 | CCNS(=O)(=O)Cc1noc2ccc(Br)cc12 | 18 mg/kg | – | 66 mg/kg
8 | O=S(=O)(Cc1noc2ccccc12)NCCO | – | inactive | –
9 | CNS(=O)(=O)Cc1noc2ccccc12 | 23 mg/kg | – | –
10 | COc1ccc2onc(CS(N)(=O)=O)c2c1 | – | inactive | –
11 | CN1CCN(S(=O)(=O)Cc2noc3ccc(Br)cc23)CC1 | 88 mg/kg | – | 87 mg/kg
12 | CCNS(=O)(=O)Cc1noc2ccc(F)cc12 | 32 mg/kg | – | 200 mg/kg
13 | CNS(=O)(=O)Cc1noc2ccc(F)cc12 | 35 mg/kg | – | 168 mg/kg
14 | CN(C)S(=O)(=O)Cc1noc2ccc(Br)cc12 | 45 mg/kg | – | 100 mg/kg
15 | CN(C)CCCNS(=O)(=O)Cc1noc2ccccc12 | – | inactive | –
16 | CCC1(CC)C(=O)NC(=O)N(C)C1=O [METHARBITAL] | 60.8 mg/kg | – | 87.9 mg/kg
17 | CNS(=O)(=O)Cc1noc2ccc(Cl)cc12 | 20 mg/kg | – | 60 mg/kg
18 | O=S(=O)(Cc1noc2ccccc12)NCc1ccccc1 | – | inactive | –
19 | CC(C)NS(=O)(=O)Cc1noc2ccc(Cl)cc12 | 100 mg/kg | – | –
20 | NS(=O)(=O)Cc1noc2ccccc12 [ZONISAMIDE] | 20 mg/kg | – | –
21 | NNS(=O)(=O)Cc1noc2ccccc12 | – | inactive | –
22 | CN(C)S(=O)(=O)Cc1noc2ccccc12 | 37 mg/kg | – | –
23 | NS(=O)(=O)Cc1noc2ccc(Cl)cc12 | 14 mg/kg | – | 52 mg/kg

Row | Compound | ED50 (Mus musculus [1]) | Activity (Mus musculus [2]) | TD50 [3]
24 | CN(C)S(=O)(=O)Cc1noc2ccc(F)cc12 | 32 mg/kg | – | 350 mg/kg
25 | CC(C)NS(=O)(=O)Cc1noc2ccc(Br)cc12 | 22 mg/kg | – | 93 mg/kg
26 | CCCNS(=O)(=O)Cc1noc2ccccc12 | – | inactive | –
27 | COC(=O)c1ccccc1NS(=O)(=O)Cc1noc2ccccc12 | – | inactive | –
28 | O=S(=O)(Cc1noc2ccccc12)N1CCN(c2ccccc2)CC1 | – | inactive | –
29 | Cc1ccc2onc(CS(N)(=O)=O)c2c1 | – | inactive | –
30 | NS(=O)(=O)CCc1noc2ccccc12 | 26 mg/kg | – | –
31 | NS(=O)(=O)Cc1noc2ccc([N+](=O)[O-])cc12 | – | inactive | –
32 | CN1CCN(S(=O)(=O)Cc2noc3ccc(F)cc23)CC1 | 100 mg/kg | – | 142 mg/kg
33 | Cc1cccc2c(CS(N)(=O)=O)noc12 | – | inactive | –
34 | O=C1NC(=O)C(c2ccccc2)(c2ccccc2)N1 [PHENYTOIN] | 10 mg/kg | – | 111 mg/kg
35 | O=S(=O)(Cc1noc2ccccc12)N1CCOCC1 | – | inactive | –
36 | CC(C)NS(=O)(=O)Cc1noc2ccccc12 | 56 mg/kg | – | 340 mg/kg
37 | O=S(=O)(Cc1noc2ccccc12)Nc1ccccc1 | – | inactive | –
38 | O=S(=O)(Cc1noc2ccccc12)N1CCCCC1 | – | inactive | –
39 | CC(C)NS(=O)(=O)Cc1noc2ccc(F)cc12 | 38 mg/kg | – | 109 mg/kg
40 | CCNS(=O)(=O)Cc1noc2ccccc12 | 39 mg/kg | – | 223 mg/kg
41 | NS(=O)(=O)CCCc1noc2ccccc12 | 39 mg/kg | – | –
42 | CN1CCN(S(=O)(=O)Cc2noc3ccccc23)CC1 | 57 mg/kg | – | –
43 | CNS(=O)(=O)Cc1noc2ccc(Br)cc12 | 15 mg/kg | – | –
44 | O=S(=O)(Cc1noc2ccccc12)N1CCN(Cc2ccccc2)CC1 | – | inactive | –
45 | NS(=O)(=O)Cc1noc2ccc(Br)cc12 | 14 mg/kg | – | 60 mg/kg
